Screening data as filed in PubChem.
Rows were chosen to be rich in hits. Some 7.2% of all compounds tested hit in one or more screens of this group.
PostGolgi yeast – growth inhibition of a yeast mutant, post-Golgi transport screen. inhibition, % at 10 µM. post-Golgi transport phenotypic cell assay. AID 739. hit rate 0.9% among 98,000;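 further: yeast cells grown in 1536-well plates; yeast grown about 18 h at 30C before absorbance read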
PostGolgi ctrl – yeast control strain growth, post-Golgi counter-screen; hit rate 5% among 98,000; inhibition, % at 10 µM; efflux-deficient yeast background strain, growth absorbance A615, 16 h; AID 738
PLAP activator – human PLAP activation. hit rate 1.2% among 96,000. purified PLAP enzyme, luminescent substrate read-out; hits give high values. activation fold at 20 µM. P05187. AID 696; in the data active means activation fold above about 2
Target sequence (P05187 whole entry, looked up): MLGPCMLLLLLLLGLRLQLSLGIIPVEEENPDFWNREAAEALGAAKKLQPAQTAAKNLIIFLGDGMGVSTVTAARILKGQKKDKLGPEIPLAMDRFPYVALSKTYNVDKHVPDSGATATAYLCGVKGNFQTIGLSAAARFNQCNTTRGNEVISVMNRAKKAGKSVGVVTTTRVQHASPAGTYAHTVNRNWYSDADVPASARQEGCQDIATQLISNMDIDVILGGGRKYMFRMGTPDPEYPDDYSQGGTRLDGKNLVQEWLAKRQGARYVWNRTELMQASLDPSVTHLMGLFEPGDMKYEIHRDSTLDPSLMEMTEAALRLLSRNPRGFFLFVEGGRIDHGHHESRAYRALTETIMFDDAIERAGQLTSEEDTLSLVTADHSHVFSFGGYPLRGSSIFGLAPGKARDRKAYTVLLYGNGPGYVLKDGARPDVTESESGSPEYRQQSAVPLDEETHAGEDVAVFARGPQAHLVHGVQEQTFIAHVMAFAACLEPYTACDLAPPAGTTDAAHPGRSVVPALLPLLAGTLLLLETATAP
E coli WT exp – E. coli BW25113 growth inhibition, expanded screen. OD600 absorbance. growth inhibition, % at 100 µM. hit rate 0.15% among 98,000;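 active means growth inhibition above about 50% at one test dose, limit read from the data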;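 further: growth measured after 20 h incubation at 37 °C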
Ecoli tolC – blocks growth of E. coli BW25113 tolC mutant; OD615; growth inhibition, % at 10 µM (by protocol); hit rate 2.2% among 65,000;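 active means growth inhibition at or above a cutoff equal to the mean over every tested compound plus 3 SD, cut at about 60% in these data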;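 further: growth measured after 20 h incubation at 37 °C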
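System: E. coli ΔtolC::kan strain BW25113; Buffer or medium: LB broth supplemented with 50 µg/mL kanamycin; Compound: 10 µM final, single dose; Incubation: bacterial growth with compound for 20 h at 37 °C; Signal: A615 absorbance measurement; Evaluation: growth inhibition in percent.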
Each line names hits and unclear results; the compound was inactive in the other large screens. Unless noted, no stated cut-off is given here; in the data, active means inhibition above about 30%; inactive means the rest.

Cn1c(=O)[nH]c(=O)c2c1nc(N1CCCC1)n2CCCSc1nc2ccccc2o1	PostGolgi ctrl 46
CCOC(=O)c1cnc(-n2nc(C)cc2C)nc1NCc1ccccc1	PostGolgi ctrl 46, Ecoli tolC 100
O=C1C(Cl)=C(NCC2CCCO2)C(=O)N1C1CCCCC1 (stereo not drawn)	PostGolgi ctrl 41
Cc1ccc(S(=O)(=O)NC(CN2CCOCC2)=NCCNS(=O)(=O)c2ccccc2)cc1	none
O=C(OCn1ncc(Cl)c(Cl)c1=O)c1ccccc1Cl	PostGolgi yeast 79 (no result: Ecoli tolC)
Cc1ccc(-c2cc3nc(C)cc(NCc4ccco4)n3n2)cc1	PostGolgi ctrl 33
Cc1ccccc1C(=O)NC1CCN(CC(=O)Nc2nccs2)CC1	none
COc1ccc(NC(=O)c2onc(C)c2Cl)cc1OC	PostGolgi ctrl 34 (no result: Ecoli tolC)
COc1ccc(S(=O)(=O)N2CCN(C(=O)COc3ccc4c(C)cc(=O)oc4c3)CC2)cc1	PostGolgi ctrl 30.4
COc1ccc(C(=O)NC(=S)Nc2cccc(Cl)c2N2CCOCC2)cc1[N+](=O)[O-]	none (no result: Ecoli tolC)
C#CCOC(=O)Nc1ccc(=O)n(Cc2c(Cl)cccc2Cl)c1	none (no result: Ecoli tolC)
COc1ccc(-c2nnc(NC(=O)c3ccc(F)cc3)o2)cc1	E coli WT exp 51 (no result: Ecoli tolC)
CCOC(=O)C1CCCN(C(=O)C2CCCN(S(=O)(=O)c3ccc4c(c3)oc(=O)n4C)C2)C1 (stereo not drawn)	none
Cn1c(=O)c2c(nc(NCC3CCCO3)n2Cc2cccc(Br)c2)n(C)c1=O (stereo not drawn)	none (no result: Ecoli tolC)
O=C(N/N=C/c1cccs1)c1cc(-c2ccc3ccccc3c2)n[nH]1	PostGolgi ctrl 59 (no result: Ecoli tolC)
CCOC(=O)c1c(C)nc2sc3c(=O)n(-c4ccc(C(C)=O)cc4)nnc3c2c1-c1ccc(Cl)cc1	none (no result: Ecoli tolC)
Cc1ccc(C2C3=C(CC(C)(C)CC3=O)Nc3n[nH]c(C)c32)cc1 (stereo not drawn)	PLAP activator 2
CCn1c(N2CCC(Cc3ccccc3)CC2)nc2c1c(=O)[nH]c(=O)n2C	PostGolgi ctrl 37
Cc1c(Br)cc(C(=O)OC2CCN(C)CC2)c(C)c1C	none
COc1c(C)cc(Br)cc1C(=O)Nc1cccc(-c2nc3ncccc3o2)c1	PostGolgi ctrl 40.7
CC(C)(C)c1cc(Br)ccc1OCC(=O)Nc1ncn[nH]1	PostGolgi ctrl 30
O=C(CCn1c(=O)sc2ccccc21)NCCN1CCOCC1	none (no result: PostGolgi yeast, PostGolgi ctrl, PLAP activator, E coli WT exp)
N#CN=C1CCCCCN1CC(N)=O	none
COc1ccc(-c2nnc(NC(=O)c3cc(Cl)ccc3Cl)o2)cc1	Ecoli tolC 98
COCc1cc(C)nc2sc3c(=O)n(Cc4ccco4)nnc3c12	none
Cc1cc(NCCC(C)C)n2nc(C)c(-c3ccccc3)c2n1	PostGolgi ctrl 53 (no result: Ecoli tolC)
CCn1c2ccccc2c2nnc(SCC(N)=O)nc21	none (no result: Ecoli tolC)
O=[N+]([O-])c1ccc(N2N=C(c3ccco3)CC2c2ccccc2)cc1 (stereo not drawn)	PostGolgi ctrl 31 (no result: Ecoli tolC)
COC(=O)Cn1nc(-c2ccccc2)c2ccccc21	PostGolgi ctrl 31.4 (no result: PLAP activator)
C/C(N)=C(/C#N)C(=O)COC(=O)C1CCC(C(C)(C)C)CC1 (stereo not drawn)	none (no result: Ecoli tolC)
CCOc1cc(C2NC(=O)N(C)C(C)=C2C(=O)OC)cc(Br)c1O (stereo not drawn)	none
Cc1cccc(NC(=O)C2CCCN(S(=O)(=O)c3cccc4cccnc34)C2)c1 (stereo not drawn)	none
COc1cc(/C=N/N(C)c2ccccc2)cc(Cl)c1O	PostGolgi ctrl 48 (no result: Ecoli tolC)
Cc1ccc(C)c(NC(=S)N(CCc2nc3cc(C)c(C)cc3[nH]2)Cc2cccnc2)c1	none (no result: Ecoli tolC)
Brc1cccc(-c2n[nH]c(-c3ccccc3)n2)c1	PostGolgi ctrl 43, Ecoli tolC 97
CCCc1cc(-c2n[nH]c(=S)n2C(C)c2ccccc2)cs1 (stereo not drawn)	PostGolgi ctrl 42 (no result: Ecoli tolC)
Cc1ccc(-c2cc(-c3cccc(F)c3)n[nH]2)c(O)c1	PostGolgi ctrl 42.6
COc1ccccc1NS(=O)(=O)c1cc([N+](=O)[O-])ccc1N/N=C/c1c(C)[nH]c2ccccc12	none (no result: Ecoli tolC)
C=CCNc1ncnc2c1[nH]c1ccccc12	E coli WT exp 77
CCCc1nc(SCC(=O)N2CCCc3ccccc32)c2c(=O)n(C)c(=O)n(C)c2n1	PostGolgi yeast 49, PostGolgi ctrl 37, Ecoli tolC 78
CCCCC(c1nnnn1CC1CCCO1)N1CCN(c2nc3ccccc3s2)CC1 (stereo not drawn)	none
CCCCn1c(=O)c(-[n+]2ccccc2)c([O-])c2ccccc21	none (no result: Ecoli tolC)
CCCCN(Cc1ccco1)C(=O)c1cc2c(=O)[nH]c3ccc(C)cc3c2s1	PostGolgi ctrl 36.0 (no result: Ecoli tolC)
N#C/C(=C\c1cccc(Cl)c1)c1n[nH]c(Cn2cncn2)n1	none (no result: Ecoli tolC)
COC(=O)C(C(=O)OC)C(C[N+](=O)[O-])c1ccc(OC)c(OC)c1 (stereo not drawn)	PostGolgi ctrl 33.2 (no result: Ecoli tolC)
Cc1nc2nc[nH]n2c(=O)c1CCC(C)C	none
COc1ccc(-c2nn3c(-c4ccco4)nnc3s2)cc1OC	PostGolgi ctrl 31
